pKd: −log10 of the molar value.
How the values were obtained:
[1] = Inhibition of Mycobacterium tuberculosis CYP121A1 mediated cYY conversion to mycocyclosin assessed as fold change in cYY level at 100 uM incubated for 2 hrs in the presence of NADPH by LC-MS activity assay relative to clotrimazole; type: ADME; settings: recombinant enzyme
[2] = Inhibition of cYY binding to Mycobacterium tuberculosis CYP121A1 expressed in Escherichia coli HMS174 (DE3) assessed as dissociation constant of cYY preincubated with compound followed by substrate addition by competitive UV-visible spectroscopic analysis; type: ADME
How it was run: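 CYP121A1 at 5 μM. […] UV-vis difference spectra processed as for direct titrations and fitted to the Hill equation for Kd.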

[3] = Binding affinity to Mycobacterium tuberculosis CYP121A1 expressed in Escherichia coli HMS174 (DE3) assessed as thermal stability by measuring increase in melting temperature at 1mM by SYPRO orange dye based differential scanning fluorimetry assay; settings: 1000 µM
How it was run: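 Protein at 5 μM in 100 mM potassium phosphate pH 6.9 with 2.5× Sypro Orange. Ligand 1 mM final, 4% DMSO-d6. Scanned 25–95 °C in 0.5 °C steps of 30 s. Positive Tm shifts repeated in triplicate and averaged over four runs.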

[4] = tested on: Mycobacterium tuberculosis; test: Antimycobacterial activity against Mycobacterium tuberculosis H37Rv assessed as inhibition of bacterial growth in presence of middlebrook 7H9/BSAADN//tyloxapol/glycerol medium measured for 1 week by resazurin based colorimetric assay; type: functional; settings: 168 h, time 1 weeks
How it was run: (§1)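 Mtb H37Rv grown in 7H9 with 10% ADC, 0.05% tyloxapol, 0.02% glycerol to OD600 ~1, then pre-adapted 8 days at 37 °C in the test medium (c7H9, 7H9-Low BSA or MMM-Ch). DMSO stocks serially diluted, 400 to 0.78 μM, about 10^5 CFU per well. Incubated at 37 °C for 1 week (c7H9, Low BSA) or 2 weeks (MMM-Ch). 0.02% resazurin added for 1 day more. MIC90 read visually as lowest concentration with no colour change.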

[5] = tested on: Mycobacterium tuberculosis; test: Antimycobacterial activity against Mycobacterium tuberculosis H37Rv assessed as inhibition of bacterial growth in presence of Mycobacterial minimal medium with cholesterol measured for 2 weeks by resazurin based colorimetric assay; type: functional; settings: 336 h; how it was run: as §1
[6] = tested on: Mycobacterium tuberculosis; test: Antimycobacterial activity against Mycobacterium tuberculosis H37Rv assessed as inhibition of bacterial growth in presence of middlebrook 7H9/ADC/tyloxapol/glycerol medium measured for 1 week by resazurin based colorimetric assay; type: functional; settings: 168 h, time 1 weeks; how it was run: as §1
[7] = Binding affinity to Mycobacterium tuberculosis CYP121A1 expressed in Escherichia coli HMS174 (DE3) assessed as dissociation constant by isothermal titration calorimetry; type: ADME
How it was run: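 Untagged His-purified CYP121A1 at 50 μM in 50 mM Tris-HCl, 1 mM EDTA, pH 7.2, with 10% DMSO-d6. Ligand at 0.5 or 2.5 mM final. One 0.2 μL injection discarded, then 19 injections of 2 μL at 120 s intervals, 25 °C. Ligand-into-buffer heats subtracted. One-site fit, N fixed at 1 for weak binders or left free.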

| Compound | fold change (FC) [1] | also measured |
| --- | --- | --- |
| c1ccc2c(c1)OCCN2c1nccc(CCc2c[nH]c3ccccc23)n1 | 0.1 | pKd [2]: 4.76 |
| c1ccc2c(CCc3nc4c(c(N5CCOCC5)n3)CCNC4)c[nH]c2c1 | 1.3 | deltaTm [3]: 1 °C |
| N[C@H](Cc1c[nH]c2ccccc12)c1nc(-c2ccccn2)cs1 |  | MIC90 [4]: 40 µM; MIC90 [5]: 40 µM; MIC90 [6]: 40 µM |
| COC1CN(c2nccc(CCc3c[nH]c4ccccc34)n2)C1 | 1.2 |  |
| Ic1ccc2[nH]cc(CCc3ccncc3)c2c1 | 1.9 |  |
| c1ccc2c(CCc3ccnc(N4CCCOCC4)n3)c[nH]c2c1 | 4.7 |  |
| N[C@H](Cc1c[nH]c2ccccc12)c1nc(-c2ccc(OC(F)(F)F)cc2)cs1 |  | MIC90 [4]: 40 µM; MIC90 [5]: 40 µM; MIC90 [6]: 40 µM |
| Fc1ccc2[nH]cc(CCc3ccnc(N4CCOCC4)n3)c2c1 | 10.6 |  |
| c1ccc2c(CCc3ccnc(N4CCOCC4)n3)c[nH]c2c1 | 4.7 | pKd [2]: 4.60 |
| Oc1ccc2[nH]cc(CCc3ccnc(N4CCOCC4)n3)c2c1 | 3.5 | deltaTm [3]: 0.5 °C |
| Fc1ccc2[nH]cc(CCc3ccncc3)c2c1 | 3.5 |  |
| c1ccc2c(CCc3ccncc3)c[nH]c2c1 | 1.1 |  |
| Nc1[nH]nc(-c2ccc(O)cc2)c1-c1ccc(O)cc1 |  | deltaTm [3]: 1 °C; pKd [7]: 4.70 |
| N[C@H](Cc1c[nH]c2ccccc12)c1nc(-c2ccccc2)cs1 |  | MIC90 [4]: 40 µM; MIC90 [5]: 40 µM; MIC90 [6]: 40 µM |
| c1ccc2c(CCc3nc4c(c(N5CCOCC5)n3)CNC4)c[nH]c2c1 | 4.1 | deltaTm [3]: 3.5 °C |
| Brc1ccc2[nH]cc(CCc3ccncc3)c2c1 | 1.3 |  |
| Clc1ccc2[nH]cc(CCc3ccncc3)c2c1 | 2.3 |  |
| c1ccc2c(CCc3ccncn3)c[nH]c2c1 | 1.8 | deltaTm [3]: 3.5 °C |
| Cn1cc(CCc2ccnc(N3CCOCC3)n2)c2ccccc21 | 2.1 |  |
| COC1CN(c2nccc(CCc3c[nH]c4ccc(Br)cc34)n2)C1 | 1.8 |  |
| Brc1ccc2[nH]cc(CCc3ccnc(N4CCOCC4)n3)c2c1 | 3.8 |  |
| c1ccc2c(CCc3nc4c(c(N5CC6CCC(C5)O6)n3)CNC4)c[nH]c2c1 |  | deltaTm [3]: 2.4 °C |
| Brc1ccc2c(c1)N(c1nccc(CCc3c[nH]c4ccccc34)n1)CCO2 | 0.3 |  |
| FC(F)(F)Oc1ccc2[nH]cc(CCc3ccnc(N4CCOCC4)n3)c2c1 | 1.1 |  |
| COc1ccc2[nH]cc(CCc3ccncc3)c2c1 | 1 |  |
| FC(F)(F)Oc1ccc2[nH]cc(CCc3ccncc3)c2c1 | 1.2 |  |

From ChEMBL document CHEMBL5120755, “A new strategy for hit generation: Novel in cellulo active inhibitors of CYP121A1 from Mycobacterium tuberculosis via a combined X-ray crystallographic and phenotypic screening approach (XP screen)” (Eur J Med Chem, 2022)
